Results pooled from the literature.
Compare with care: the assays were run in different laboratories.
CDK14 with cyclin Y: Cyclin-dependent kinase 14, with cyclin Y (CDK14, Homo sapiens, UniProt O94921)
CDK14: Cyclin-dependent kinase 14 (CDK14, Homo sapiens, UniProt O94921)

CN1CC(Oc2cnc(C#N)cc2-c2ccn3nc(NC(=O)C4CC4)cc3c2)C1 — inhibition (CDK14 with cyclin Y; enzyme activity, inhibitor; 1 µM): -11%
Cc1ccc(C(=O)Nc2ccc(CN3CCN(C)CC3)c(C(F)(F)F)c2)cc1C#Cc1cnc2cccnn12 — remaining activity (CDK14; enzyme activity, inhibitor; 23.5 nM): 68%
Cn1nc(C(F)(F)F)cc1-c1cnc(N2CCc3cc(S(=O)(=O)Nc4c(F)cc(Cl)cc4F)cc(N4CCCC4=O)c32)nc1 — remaining binding (CDK14; cell-free assay, competition with immobilised ligand; 1 µM): 100%
CC1CCCN1c1nccc(-c2cnn3ncccc23)n1 (stereo not drawn) — remaining binding (CDK14; binding; 1 µM): 100%
O=C(Nc1cnn(-c2csc(C(=O)NC3COC3)c2)c1)Nc1ccccc1Cl — remaining activity (CDK14; enzyme activity, inhibitor; 5 µM): 107%
Cc1ccc(C(=O)NCc2ccsc2)cc1C#Cc1cn(C(C)C)c2ncnc(N)c12 — activity vs control (CDK14 with cyclin Y; enzyme activity, inhibitor; 1 µM): 92%
Cc1sc(C(=O)NC2COC2)cc1-n1cc(NC(=O)Nc2c(F)cccc2Cl)cn1 — remaining activity (CDK14; enzyme activity, inhibitor; 10 µM): 100%
COc1cc(Cl)c(C(=O)N[C@@H](CN[C@H]2CC[C@@H](N)CC2)Cc2ccc(C#N)cc2)cc1-c1ccc(CN[C@H](C)c2ccc(C)cc2)o1 — remaining activity (CDK14 with cyclin Y; enzyme activity, inhibitor; 1 µM): 99%
O=[N+]([O-])c1cccc2[nH]c(CNc3nc(N4CCOCC4)nc4c3ncn4-c3ccsc3)nc12 — binding vs control (CDK14; binding, competition with immobilised ligand; 10 µM): 40%
Nc1ncnc2occ(-c3ccc(NC(=O)Nc4cc(C(F)(F)F)ccc4F)cc3)c12 — remaining signal (CDK14; cell-free assay, inhibitor; 20 µM): 0.1%
CCC(=N\O)/C(C)=C/c1ccc(F)cc1 — remaining binding (CDK14; cell-free assay, competition with immobilised ligand; 1 µM): 91%
Fc1cccc(-n2cnc3c(NCc4nc5c(F)c(F)ccc5[nH]4)nc(N4CCOCC4)nc32)c1 — binding vs control (CDK14; binding, competition with immobilised ligand; 10 µM): 55%
